Measurements taken from ChEMBL document CHEMBL1649560, “Beta-lactamase-mediated beta-lactam resistance in Campylobacter species: prevalence of Cj0299 (bla OXA-61) and evidence for a novel beta-Lactamase in C. jejuni” (2009).
Converted amounts (≈) assume the structure as drawn.

Assays:
Type in all cases: functional
Campylobacter jejuni [1] = assay: Antibacterial activity against bla gene-positive and nitrocefin reaction-positive beta-lactamase harboring Campylobacter jejuni isolate P1730 by NCCLS agar doubling dilution method
In short: (§1)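 MICs by agar doubling dilution per the NCCLS (now CLSI) Campylobacter Working Group method. Isolates came from UK chicken flocks (feces, ceca or farm environment), 2000–2006. C. jejuni NCTC 11168 and C. coli NCTC 11366 served as control strains. The ampicillin resistance cutoff was 8 μg/ml; BSAC/CLSI Enterobacteriaceae guidelines were used for other agents.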

Campylobacter jejuni [2] = assay: Antibacterial activity against bla gene-negative and nitrocefin reaction-negative beta-lactamase harboring Campylobacter jejuni isolate P850 by NCCLS agar doubling dilution method
In short: (§2)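 MICs of β-lactams by agar doubling dilution following the NCCLS (CLSI) Campylobacter Working Group procedure, with C. jejuni NCTC 11168 and C. coli NCTC 11366 as controls. Isolates were from UK poultry flocks. β-Lactamase status was set by Cj0299 PCR (281-bp amplimer) and by a nitrocefin colour change of sonicated lysate within 5 min, or within 30 min on repeat.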

Campylobacter jejuni [3] = assay: Antibacterial activity against Campylobacter jejuni isolate P338 harboring blaOXA-61::cat gene by NCCLS agar doubling dilution method
In short: (§3)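 Agar doubling dilution MICs (NCCLS/CLSI Campylobacter Working Group method) against Cj0299-inactivated mutants. Mutants were made by transforming the C. jejuni isolate with pCI and selecting on Mueller-Hinton agar with 10 μg/ml chloramphenicol for 3–5 days. Chromosomal insertion was confirmed by PCR with Cj0299 and cat primers.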

Campylobacter coli [4] = assay: Antibacterial activity against bla gene-positive and nitrocefin reaction-positive beta-lactamase harboring Campylobacter coli isolate P321 by NCCLS agar doubling dilution method; in short: as §2
Campylobacter jejuni [5] = assay: Antibacterial activity against bla gene-negative and nitrocefin reaction-positive beta-lactamase harboring Campylobacter jejuni isolate P843 by NCCLS agar doubling dilution method; in short: as §2
Campylobacter jejuni [6] = assay: Antibacterial activity against bla gene-positive and nitrocefin reaction-positive beta-lactamase harboring Campylobacter jejuni isolate P316 by NCCLS agar doubling dilution method; in short: as §1
Campylobacter jejuni [7] = assay: Antibacterial activity against bla gene-positive and nitrocefin reaction-positive beta-lactamase harboring Campylobacter jejuni isolate P1093 by NCCLS agar doubling dilution method; in short: as §2
Campylobacter coli [8] = assay: Antibacterial activity against Campylobacter coli by NCCLS agar doubling dilution method
In short: (§4)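 MICs by agar doubling dilution following the NCCLS (CLSI) Campylobacter Working Group procedure, applied to ampicillin- and amoxicillin-resistant isolates from UK chicken flocks (2000–2006). C. jejuni NCTC 11168 and C. coli NCTC 11366 served as control strains. Resistance was called at an ampicillin cutoff of 8 μg/ml. Other agents were judged against Enterobacteriaceae guidelines (BSAC, CLSI).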

Campylobacter jejuni [9] = assay: Antibacterial activity against bla gene-positive and nitrocefin reaction-negative beta-lactamase harboring Campylobacter jejuni isolate P1698 by NCCLS agar doubling dilution method; in short: as §2
Campylobacter jejuni [10] = assay: Antibacterial activity against bla gene-positive and nitrocefin reaction-positive beta-lactamase harboring Campylobacter jejuni isolate P338 by NCCLS agar doubling dilution method; in short: as §1
Campylobacter jejuni [11] = assay: Antibacterial activity against bla gene-negative and nitrocefin reaction-negative beta-lactamase harboring Campylobacter jejuni isolate P1962 by NCCLS agar doubling dilution method; in short: as §2
Campylobacter coli [12] = assay: Antibacterial activity against bla gene-positive and nitrocefin reaction-positive beta-lactamase harboring Campylobacter coli isolate P1826 by NCCLS agar doubling dilution method; in short: as §2
Campylobacter jejuni [13] = assay: Antibacterial activity against bla gene-positive and nitrocefin reaction-positive beta-lactamase harboring Campylobacter jejuni isolate P1650 by NCCLS agar doubling dilution method; in short: as §2
Campylobacter jejuni [14] = assay: Antibacterial activity against bla gene-positive and nitrocefin reaction-positive beta-lactamase harboring Campylobacter jejuni isolate P1618 by NCCLS agar doubling dilution method; in short: as §2
Campylobacter jejuni [15] = assay: Antibacterial activity against bla gene-positive and nitrocefin reaction-positive beta-lactamase harboring Campylobacter jejuni isolate P285 by NCCLS agar doubling dilution method; in short: as §1
Campylobacter jejuni [16] = assay: Antibacterial activity against bla gene-positive and nitrocefin reaction-positive beta-lactamase harboring Campylobacter jejuni isolate P286 by NCCLS agar doubling dilution method; in short: as §1
Campylobacter jejuni [17] = assay: Antibacterial activity against bla gene-positive and nitrocefin reaction-negative beta-lactamase harboring Campylobacter jejuni isolate P1699 by NCCLS agar doubling dilution method; in short: as §2
Campylobacter jejuni [18] = assay: Antibacterial activity against bla gene-positive and nitrocefin reaction-negative beta-lactamase harboring Campylobacter jejuni NCTC 11168 by NCCLS agar doubling dilution method; in short: as §2
Campylobacter jejuni [19] = assay: Antibacterial activity against bla gene-negative and nitrocefin reaction-negative beta-lactamase harboring Campylobacter jejuni isolate P835 by NCCLS agar doubling dilution method; in short: as §2
Campylobacter jejuni [20] = assay: Antibacterial activity against Campylobacter jejuni isolate P270 harboring blaOXA-61::cat gene by NCCLS agar doubling dilution method
Campylobacter jejuni [21] = assay: Antibacterial activity against Campylobacter jejuni isolate P1093 harboring blaOXA-61::cat gene by NCCLS agar doubling dilution method; in short: as §3
Campylobacter jejuni [22] = assay: Antibacterial activity against bla gene-positive and nitrocefin reaction-positive beta-lactamase harboring Campylobacter jejuni isolate P790 by NCCLS agar doubling dilution method; in short: as §1
Campylobacter jejuni [23] = assay: Antibacterial activity against bla gene-positive and nitrocefin reaction-positive beta-lactamase harboring Campylobacter jejuni isolate P305 by NCCLS agar doubling dilution method; in short: as §1
Campylobacter coli [24] = assay: Antibacterial activity against bla-positive and beta-lactamase-weakly positive Campylobacter coli isolate P1627 by NCCLS agar doubling dilution method; in short: as §1
Campylobacter jejuni [25] = assay: Antibacterial activity against Campylobacter jejuni by NCCLS agar doubling dilution method; in short: as §4
Campylobacter jejuni [26] = assay: Antibacterial activity against bla gene-negative and nitrocefin reaction-positive beta-lactamase harboring Campylobacter jejuni isolate P854 by NCCLS agar doubling dilution method; in short: as §2

| SMILES | MIC (Campylobacter jejuni [1]) | MIC (Campylobacter jejuni [2]) | MIC (Campylobacter jejuni [3]) | MIC (Campylobacter coli [4]) | MIC (Campylobacter jejuni [5]) | MIC (Campylobacter jejuni [6]) | MIC (Campylobacter jejuni [7]) | MIC50 (Campylobacter coli [8]) | MIC90 (Campylobacter coli [8]) | MIC (Campylobacter jejuni [9]) | MIC (Campylobacter jejuni [10]) | MIC (Campylobacter jejuni [11]) | MIC (Campylobacter coli [12]) | MIC (Campylobacter jejuni [13]) | MIC (Campylobacter jejuni [14]) | MIC (Campylobacter jejuni [15]) | MIC (Campylobacter jejuni [16]) | MIC (Campylobacter jejuni [17]) | MIC (Campylobacter jejuni [18]) | MIC (Campylobacter jejuni [19]) | further results |
| --- | --- | --- | --- | --- | --- | --- | --- | --- | --- | --- | --- | --- | --- | --- | --- | --- | --- | --- | --- | --- | --- |
| C[C@@H](O)[C@H]1C(=O)N2C(C(=O)O)=C(S[C@@H]3CN[C@H](C(=O)N(C)C)C3)[C@H](C)[C@H]12 [MEROPENEM] | 0.015 µg/mL (≈ 0.0391 µM) | 0.03 µg/mL (≈ 0.0782 µM) | 0.015 µg/mL (≈ 0.0391 µM) | 0.12 µg/mL (≈ 0.313 µM) | 0.03 µg/mL (≈ 0.0782 µM) | 0.12 µg/mL (≈ 0.313 µM) | 0.5 µg/mL (≈ 1.3 µM) | 0.12 µg/mL (≈ 0.313 µM) | 0.12 µg/mL (≈ 0.313 µM) | 0.015 µg/mL (≈ 0.0391 µM) | 0.12 µg/mL (≈ 0.313 µM) | 0.015 µg/mL (≈ 0.0391 µM) | 0.06 µg/mL (≈ 0.156 µM) | 0.008 µg/mL (≈ 0.0209 µM) | 0.008 µg/mL (≈ 0.0209 µM) | 0.015 µg/mL (≈ 0.0391 µM) | 0.25 µg/mL (≈ 0.652 µM) | 0.015 µg/mL (≈ 0.0391 µM) | 0.08 µg/mL (≈ 0.209 µM) | < 0.015 µg/mL | MIC (Campylobacter jejuni [20]): 0.008 µg/mL (≈ 0.0209 µM); MIC (Campylobacter jejuni [21]): 0.03 µg/mL (≈ 0.0782 µM); MIC (Campylobacter jejuni [22]): 0.12 µg/mL (≈ 0.313 µM); MIC (Campylobacter jejuni [23]): 0.06 µg/mL (≈ 0.156 µM); MIC (Campylobacter coli [24]): 0.03 µg/mL (≈ 0.0782 µM); MIC50 (Campylobacter jejuni [25]): 0.015 µg/mL (≈ 0.0391 µM); MIC90 (Campylobacter jejuni [25]): 0.12 µg/mL (≈ 0.313 µM); MIC (Campylobacter jejuni [26]): 0.03 µg/mL (≈ 0.0782 µM) |
| CC1(C)S[C@@H]2[C@H](NC(=O)Cc3ccccc3)C(=O)N2[C@H]1C(=O)O [PENICILLIN G] | 64 µg/mL (≈ 191 µM) | 64 µg/mL (≈ 191 µM) | 16 µg/mL (≈ 47.8 µM) | 64 µg/mL (≈ 191 µM) | 64 µg/mL (≈ 191 µM) | 128 µg/mL (≈ 383 µM) | 256 µg/mL (≈ 766 µM) | 128 µg/mL (≈ 383 µM) | 128 µg/mL (≈ 383 µM) | < 8 µg/mL | 128 µg/mL (≈ 383 µM) | 8 µg/mL (≈ 23.9 µM) | 128 µg/mL (≈ 383 µM) | 64 µg/mL (≈ 191 µM) | 64 µg/mL (≈ 191 µM) | 128 µg/mL (≈ 383 µM) | 128 µg/mL (≈ 383 µM) | < 8 µg/mL | 8 µg/mL (≈ 23.9 µM) | 4 µg/mL (≈ 12 µM) | MIC (Campylobacter jejuni [20]): 2 µg/mL (≈ 5.98 µM); MIC (Campylobacter jejuni [21]): 8 µg/mL (≈ 23.9 µM); MIC (Campylobacter jejuni [22]): 128 µg/mL (≈ 383 µM); MIC (Campylobacter jejuni [23]): 128 µg/mL (≈ 383 µM); MIC (Campylobacter coli [24]): 8 µg/mL (≈ 23.9 µM); MIC50 (Campylobacter jejuni [25]): 64 µg/mL (≈ 191 µM); MIC90 (Campylobacter jejuni [25]): 256 µg/mL (≈ 766 µM); MIC (Campylobacter jejuni [26]): 256 µg/mL (≈ 766 µM) |
| CCN1CCN(C(=O)N[C@@H](C(=O)N[C@@H]2C(=O)N3[C@@H]2SC(C)(C)[C@@H]3C(=O)O)c2ccccc2)C(=O)C1=O [PIPERACILLIN] | > 512 µg/mL | > 256 µg/mL | 8 µg/mL (≈ 15.5 µM) | > 256 µg/mL | > 256 µg/mL | > 256 µg/mL | 128 µg/mL (≈ 247 µM) | 512 µg/mL (≈ 989 µM) | 512 µg/mL (≈ 989 µM) | > 512 µg/mL | > 256 µg/mL | > 256 µg/mL | 512 µg/mL (≈ 989 µM) | > 512 µg/mL | > 512 µg/mL | > 256 µg/mL | > 256 µg/mL | 256 µg/mL (≈ 495 µM) | 512 µg/mL (≈ 989 µM) | > 256 µg/mL | MIC (Campylobacter coli [8]): 512 µg/mL (≈ 989 µM); MIC (Campylobacter jejuni [20]): 8 µg/mL (≈ 15.5 µM); MIC (Campylobacter jejuni [21]): 16 µg/mL (≈ 30.9 µM); MIC (Campylobacter jejuni [22]): 128 µg/mL (≈ 247 µM); MIC (Campylobacter jejuni [23]): > 256 µg/mL; MIC (Campylobacter coli [24]): 512 µg/mL (≈ 989 µM); MIC50 (Campylobacter jejuni [25]): ≥ 512 µg/mL; MIC90 (Campylobacter jejuni [25]): > 512 µg/mL; MIC (Campylobacter jejuni [26]): > 256 µg/mL |
